For one assay, the system named is UACC-62. The experiment in a line: Antiproliferative activity against human UACC62 cells after 48 hrs by SRB assay. Type of assay: functional, cell-based. Particulars: UACC-62, 48 h. In outline:
(§1)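 NCI melanoma panel grown in RPMI 1640 with 5% FBS and 2 mM glutamine. Seeded at 5000–40,000 cells/well, then 24 h before dosing, with time-zero plates fixed. Five concentrations (10-fold or 1/2-log dilutions from DMSO stock) for 48 h. Cells TCA-fixed, stained with 0.4% SRB, read at 515 nm. IC50 is 50% reduction in net protein increase, from (Ti−Tz)/(C−Tz).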

Another assay deals with SK-MEL-5. The experiment in a line: Antiproliferative activity against human SK-MEL-5 cells after 48 hrs by SRB assay. Format: functional, cell-based. Particulars: SK-MEL-5, 48 h. A digest of the protocol: as §1
A further assay deals with LOX IMVI. The experiment in a line: Antiproliferative activity against human LOXIMVI cells after 48 hrs by SRB assay. Format: functional, cell-based. A digest of the protocol: as §1
(In SRB staining, fixed cells bind dye roughly in proportion to their protein.)

In the next assay the test system is SK-MEL-2. Description: Antiproliferative activity against human SK-MEL-2 cells after 48 hrs by SRB assay. Type of assay: functional, cell-based. Particulars: SK-MEL-2, 48 h. A digest of the protocol:
as §1

A further assay deals with SK-MEL-28. Description: Antiproliferative activity against human SK-MEL-28 cells after 48 hrs by SRB assay. Type of assay: functional, cell-based. Particulars: SK-MEL-28, 48 h. A digest of the protocol:
as §1

Assay [1] can be described thus: Antiproliferative activity against human A375P cells after 48 hrs by MTT assay. Format: functional, cell-based. In outline:
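A375P cells grown in DMEM with 10% FBS and 1% penicillin/streptomycin at 37 °C, 5% CO2. Cells detached with 0.05% trypsin-0.02% EDTA, seeded at 5×10^3 cells/well, and left 24 h. Then exposed for 48 h to 12-point 3-fold serial dilutions. Viability read by MTT reduction, absorbance at 590 nm. IC50 derived from the concentration-response curve.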
A general note: Tetrazolium assays rely on reduction of a dye to a coloured formazan, in cell work by metabolically active cells.

Another assay concerns MDA-MB-435. The experiment in a line: Antiproliferative activity against human MDA-MB-435 cells after 48 hrs by SRB assay. Type of assay: functional, cell-based. Particulars: MDA-MB-435, 48 h. A digest of the protocol: as §1
The next assay deals with M14. The experiment in a line: Antiproliferative activity against human M14 cells after 48 hrs by SRB assay. Type of assay: functional, cell-based. Particulars: M14, 48 h. In outline:
as §1

A further assay relates to UACC-257. Description: Antiproliferative activity against human UACC257 cells after 48 hrs by SRB assay. Format: functional, cell-based. Particulars: UACC-257, 48 h. In outline: as §1
In assay [2] the target is Mitogen-activated protein kinase; ERK1/ERK2 (Homo sapiens) (UniProt P27361+P28482). Description: Inhibition of ERK1/2 phosphorylation in human A375P cells after 24 hrs by immunoblotting. Type of assay: cell-based. A digest of the protocol:
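A375P melanoma cells treated with 1, 3 and 10 μM compound for 24 h. Lysed in RIPA buffer, sonicated, centrifuged, and protein quantified by DC assay. Lysates run on SDS-PAGE and immunoblotted for phospho-ERK1/2, with β-actin as loading reference.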

Bounds are passed on as bounds.

Chain of Mitogen-activated protein kinase; ERK1/ERK2 (Homo sapiens) (P27361 whole entry, looked up): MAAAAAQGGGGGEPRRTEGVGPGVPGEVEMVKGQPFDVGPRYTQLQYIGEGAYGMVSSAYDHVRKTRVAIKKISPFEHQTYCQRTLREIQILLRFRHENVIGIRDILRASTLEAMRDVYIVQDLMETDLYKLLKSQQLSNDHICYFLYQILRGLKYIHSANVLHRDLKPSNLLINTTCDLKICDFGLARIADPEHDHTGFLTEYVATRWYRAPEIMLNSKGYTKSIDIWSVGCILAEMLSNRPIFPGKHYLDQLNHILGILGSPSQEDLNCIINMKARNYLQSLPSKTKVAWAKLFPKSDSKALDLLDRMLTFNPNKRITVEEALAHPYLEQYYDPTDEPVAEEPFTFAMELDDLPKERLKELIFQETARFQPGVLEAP
Chain of Mitogen-activated protein kinase; ERK1/ERK2 (Homo sapiens) (P28482 whole entry, looked up): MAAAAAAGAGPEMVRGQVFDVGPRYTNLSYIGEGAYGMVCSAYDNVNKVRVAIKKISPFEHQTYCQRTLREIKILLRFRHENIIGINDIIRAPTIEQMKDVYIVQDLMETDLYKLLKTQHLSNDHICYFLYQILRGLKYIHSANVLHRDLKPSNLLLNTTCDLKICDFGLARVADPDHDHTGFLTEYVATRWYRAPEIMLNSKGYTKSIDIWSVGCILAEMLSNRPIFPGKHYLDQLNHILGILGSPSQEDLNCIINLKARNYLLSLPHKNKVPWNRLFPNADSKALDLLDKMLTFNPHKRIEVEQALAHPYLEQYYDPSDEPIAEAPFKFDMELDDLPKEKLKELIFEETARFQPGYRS

By IC50 is commonly meant the concentration that gives 50% inhibition. Low values mean greater potency, high ones weaker potency. `O=C(Nc1ccc(-n2cc(-c3ccncc3)c(-c3ccc(Cl)c(O)c3)n2)cc1)c1cc(C(F)(F)F)cc(C(F)(F)F)c1`: the IC50 with UACC-62 was 14400 nM; in the assay with SK-MEL-5, 1550 nM; in the assay with LOX IMVI, 2540 nM; with SK-MEL-2, 6600 nM; with SK-MEL-28, 4880 nM; in [1], greater than 20000 nM. The IC50 was 4110 nM with MDA-MB-435, 6340 nM with M14 and 8940 nM in the assay with UACC-257.
Consider `COc1cc(-c2nn(-c3ccc(NC(=O)c4ccc(Cl)c(Cl)c4)cc3)cc2-c2ccncc2)ccc1Cl`, for which the IC50 in the assay with UACC-62 was 6340 nM; in the assay on SK-MEL-5, 1650 nM; with LOX IMVI it was 2760 nM; in the assay with SK-MEL-2, 5740 nM; in the assay with SK-MEL-28, 40300 nM; in assay [1], 13000 nM. Besides, the IC50 with MDA-MB-435 is 7130 nM; in the assay on M14, 22400 nM; with UACC-257 it was greater than 100000 nM.
Turning to `COc1cc(-c2nn(-c3ccc(NC(=O)Nc4cc(C(F)(F)F)cc(C(F)(F)F)c4)cc3)cc2-c2ccncc2)ccc1Cl`, the IC50 with UACC-62 was determined as 1550 nM; in the assay on SK-MEL-5 it was 1530 nM; in the assay with LOX IMVI, 1630 nM; in the assay with SK-MEL-2, 1700 nM; in the assay on SK-MEL-28, 1930 nM; in assay [1] it was 11800 nM. Also, the IC50 in the assay with MDA-MB-435 is 1880 nM; in the assay on M14, 1990 nM; in the assay with UACC-257, 2300 nM.
For `COc1cc(-c2nn(-c3ccc(NC(=O)c4cc(Cl)cc(Cl)c4)cc3)cc2-c2ccncc2)ccc1Cl`, the IC50 is 4580 nM in the assay on UACC-62; 12000 nM in the assay with SK-MEL-5; 3090 nM in the assay on LOX IMVI; greater than 100000 nM in the assay on SK-MEL-2; greater than 100000 nM with SK-MEL-28; greater than 20000 nM in assay [1]. The concentration for half-maximal inhibition (IC50) is greater than 100000 nM in the assay with MDA-MB-435, 7390 nM with M14 and greater than 100000 nM with UACC-257.
For the molecule `O=C(Nc1ccc(-n2cc(-c3ccncc3)c(-c3ccc(Cl)c(O)c3)n2)cc1)Nc1ccc(Cl)c(C(F)(F)F)c1`, the IC50 came out at 1700 nM in the assay with UACC-62; 1530 nM in the assay with SK-MEL-5; 1440 nM with LOX IMVI; 1700 nM with SK-MEL-2; 1630 nM in the assay with SK-MEL-28; 14900 nM in [1]. Further, the IC50 with MDA-MB-435 came to 1320 nM; with M14, 1430 nM; in the assay with UACC-257 it was 1510 nM.
For the molecule `O=C(Nc1ccc(-n2cc(-c3ccncc3)c(-c3ccc(Cl)c(O)c3)n2)cc1)Nc1cc(C(F)(F)F)cc(C(F)(F)F)c1`, the IC50 was 2230 nM with UACC-62; 1670 nM in the assay with SK-MEL-5; 1630 nM in the assay on LOX IMVI; 1800 nM with SK-MEL-2; 2010 nM in the assay on SK-MEL-28; greater than 20000 nM in [1]. Also, the values for the IC50 with MDA-MB-435, with M14 and in the assay with UACC-257 were 1770 nM, 1760 nM and 2010 nM, respectively.
In turn, `O=C(Nc1ccc(-n2cc(-c3ccncc3)c(-c3ccc(Cl)c(O)c3)n2)cc1)Nc1ccc(Cl)c(Cl)c1` yielded an IC50 in assay [1] of 13500 nM.
On to `O=C(Nc1ccc(-n2cc(-c3ccncc3)c(-c3ccc(Cl)c(O)c3)n2)cc1)c1cc(Cl)cc(Cl)c1`, for which the IC50 in the assay on UACC-62 is 2730 nM; in the assay on SK-MEL-5, 1400 nM; in the assay on LOX IMVI, 1190 nM; in the assay on SK-MEL-2, 6910 nM; in the assay with SK-MEL-28, 2750 nM; in [1], 6800 nM. Moreover, the IC50 stood at 3780 nM in the assay on MDA-MB-435, 1510 nM in the assay on M14 and 5700 nM in the assay on UACC-257.
As to `CNC(=O)c1cc(Oc2ccc(NC(=O)Nc3ccc(Cl)c(C(F)(F)F)c3)cc2)ccn1` [SORAFENIB], the IC50 in assay [1] worked out at 11500 nM.
On to `O=C(Nc1ccc(-n2cc(-c3ccncc3)c(-c3ccc(Cl)c(O)c3)n2)cc1)c1ccc(Cl)c(C(F)(F)F)c1`, for which the IC50 with UACC-62 was determined as 2030 nM; in the assay on SK-MEL-5, 1070 nM; with LOX IMVI, 360 nM; with SK-MEL-2, 1580 nM; in the assay on SK-MEL-28, 1080 nM; in assay [1], 6800 nM. Besides, the IC50 in the assay on MDA-MB-435 turned out to be 1200 nM; in the assay on M14, 840 nM; in the assay on UACC-257, 2550 nM.
As to `O=C(Nc1ccc(-n2cc(-c3ccncc3)c(-c3ccc(Cl)c(O)c3)n2)cc1)c1ccc(Cl)c(Cl)c1`, the IC50 in the assay on UACC-62 came out at 3220 nM; in the assay on SK-MEL-5 it was 1150 nM; with LOX IMVI, 1450 nM; with SK-MEL-2 it was 4050 nM; in the assay on SK-MEL-28 it was 2940 nM; in assay [1], 6700 nM. Moreover, the IC50 is 2730 nM in the assay on MDA-MB-435, 2350 nM in the assay on M14 and 4740 nM in the assay on UACC-257. In addition, the inhibition entry in assay [2] is “Dose-dependent effect”.
For the molecule `O=C(Nc1ccc(-n2cc(-c3ccncc3)c(-c3ccc(Cl)c(O)c3)n2)cc1)Nc1cccc(Cl)c1Cl`, in [1], half-maximal inhibition (IC50) required 16800 nM.
Molecule `COc1cc(-c2nn(-c3ccc(NC(=O)Nc4cccc(Cl)c4Cl)cc3)cc2-c2ccncc2)ccc1Cl` showed an IC50 in [1] greater than 20000 nM.
Turning to `COc1cc(-c2nn(-c3ccc(NC(=O)c4ccc(Cl)c(C(F)(F)F)c4)cc3)cc2-c2ccncc2)ccc1Cl`, the IC50 turned out to be 2180 nM in the assay on UACC-62; 1590 nM with SK-MEL-5; 1560 nM in the assay with LOX IMVI; 3150 nM in the assay on SK-MEL-2; 2800 nM in the assay on SK-MEL-28; 9800 nM in assay [1]. The 50% inhibitory concentration (IC50) in the assay with MDA-MB-435 amounted to 2520 nM; in the assay on M14, 1920 nM; with UACC-257, 5830 nM.
Turning to `COc1cc(-c2nn(-c3ccc(NC(=O)Nc4ccc(Cl)c(Cl)c4)cc3)cc2-c2ccncc2)ccc1Cl`, the IC50 is 3350 nM in the assay with UACC-62; 2840 nM in the assay with SK-MEL-5; 1980 nM in the assay with LOX IMVI; 3440 nM in the assay with SK-MEL-2; 3940 nM in the assay with SK-MEL-28; greater than 20000 nM in assay [1]. Moreover, the IC50 came out at 2870 nM in the assay with MDA-MB-435, 2560 nM in the assay with M14 and 3170 nM with UACC-257.
As for `COc1cc(-c2nn(-c3ccc(NC(=O)Nc4ccc(Cl)c(C(F)(F)F)c4)cc3)cc2-c2ccncc2)ccc1Cl`, the IC50 in the assay on UACC-62 is 1770 nM; with SK-MEL-5, 1570 nM; with LOX IMVI it was 1430 nM; in the assay with SK-MEL-2, 1630 nM; in the assay on SK-MEL-28, 1880 nM; in assay [1], 14000 nM. Further, the IC50 is 1600 nM in the assay with MDA-MB-435, 1740 nM in the assay with M14 and 1640 nM in the assay on UACC-257.
Molecule `COc1cc(-c2nn(-c3ccc(NC(=O)c4cc(C(F)(F)F)cc(C(F)(F)F)c4)cc3)cc2-c2ccncc2)ccc1Cl` returned an IC50 in assay [1] greater than 20000 nM.

Source of the values: ChEMBL document CHEMBL1909578, “New diarylureas and diarylamides containing 1,3,4-triarylpyrazole scaffold: Synthesis, antiproliferative evaluation against melanoma cell lines, ERK kinase inhibition, and molecular docking studies” (Eur J Med Chem, 2011).
